This is a sample that favours compounds with a hit; in the whole collection about 5.1% have one here.
STAT3 inh: inhibitors of IL-6 induced STAT3 signaling. U3A cells, IL-6 STAT3-luciferase reporter, luminescence; host cell line lacks STAT1. inhibition, % at 5.5 µM. actives 0.89% (n = 190,000);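 active = inhibition above the mean inhibition across all screened compounds plus 3 SD, cut at about 44% in these data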;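 also: 0% = DMSO only wells and 100% = 100 µM nifuroxazide control wells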
APP 5'UTR act: APP 5'UTR luciferase reporter activation; SH-SY5Y APP 5'UTR luciferase reporter, luminescence; zero percent = DMSO vehicle wells; AID 1276; actives 1% (n = 190,000); activation, % at 2 µM;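 active = activation above a set limit, based on mean plus 3 SD of controls, cut at about 140% in these data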
STAT1 act-1: activators of IFN-gamma induced STAT1 signaling; NIH 3T3 STAT1-luciferase reporter, luminescence; 100% = IFN-gamma alone, no compound; activation (% of control), % at 5.5 µM; actives 2.6% (n = 200,000); AID 932;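 active = activation above the screen-wide mean activation plus 3 SD, cut at about 130% in these data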;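 also: raw ratio to IFN-gamma control signal so 100% means no change and 0% no light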
STAT1 inh: reduces IFN-gamma driven STAT1 reporter signal. AID 920. NIH 3T3 STAT1-luciferase reporter, luminescence. inhibition, % at 5.5 µM. actives 0.35% (n = 200,000);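 active = inhibition above a set limit, the mean inhibition across all tested compounds plus 3 SD, cut at about 34% in these data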;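 also: 0% = IFN-gamma with DMSO and 100% = IFN-gamma with 300 µM nifuroxazide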
NF-kB expr up: compounds increasing NF-kB expression in human neuronal cells | NF-kB reporter expression; active compounds read high | fold change at 12.5 µM | actives 1.6% (n = 190,000); in the data active = fold change above about 3.3
STAT3 act-1: activators of IL-6 induced STAT3 signaling; U3A cells, IL-6 STAT3-luciferase reporter, luminescence; 100% = signal with IL-6 EC80 alone; actives 0.91% (n = 190,000); AID 871; activation (% of control), % at 5.6 µM;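 active = activation above the screen-wide mean of compound activation plus 3 SD, cut at about 130% in these data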;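 also: 0% = background luminescence of wells with medium and substrate only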
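Test system: Human STAT1-deficient U3A cells with stable STAT3-luciferase reporter | Also added: Interleukin-6, 33 ng/mL | Timing: Compound pre-incubation 1 h before IL-6, then 6 h stimulation at 37 °C | Technique: Luciferase reporter luminescence | Read-out: Percent of IL-6-only median luminescence | Benchmarks: IL-6-only wells as 100% reference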
STAT3 act-2: confirmation of STAT3 signaling activators | shares compounds with STAT3 act-1 | U3A STAT3-luciferase reporter, IL-6 potentiation, luminescence; U3A cells lack STAT1; 100 means same as IL-6 alone | potentiation (% of control), % at 5.7 µM | actives 64% (n = 1,200) | AID 1267;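 active = percent activation of the STAT3 luciferase reporter above a set limit taken from the earlier primary screen, cut at about 130% in these data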;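 also: 0% = background signal of medium plus substrate and 100% = median of IL-6 with DMSO wells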
NFkB act STAT3ct: counter-screen for STAT3 activators: NF-kappaB activation. human cells, NF-kappaB reporter activation. shares compounds with STAT3 act-1. AID 1309. activation (% of control), % at 5.7 µM. actives 11% (n = 1,200); in the data active = activation above about 120%;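 also: reporter induced by TNF-alpha stimulation; 100% = median of stimulated DMSO wells and 0% = no signal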
STAT1 act-2: activates STAT1, counter-screen to STAT3 activators; shares compounds with STAT3 act-1; NIH 3T3 STAT1-luciferase reporter, IFN-gamma, luminescence; activation (% of control), % at 5.7 µM; actives 13% (n = 1,200); AID 1318;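 active = activation above the solvent-only control well mean plus 3 SD, set per screening run, cut at about 120% in these data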;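 also: 100% = IFN-gamma with DMSO median signal so 100% means no change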
Active calls of the source: *; / = no result shown.

SMILES	STAT3 inh	APP 5'UTR act	STAT1 act-1	STAT1 inh	NF-kB expr up	STAT3 act-1	STAT3 act-2	NFkB act STAT3ct	STAT1 act-2
CCOC(=O)N1CCN(C(=O)c2ccc3nc4ccsc4c(=O)n3c2)CC1	-45	11	104	-3	1	137*	134*	100	100
O=S(=O)(c1ccccc1)n1ccc2ccccc21	-41	12	99	1	1	139*	126	102	99
COc1ccc(C2c3[nH]c4ccccc4c3CCN2Cc2cccn2-c2ncccn2)cc1C (centres undefined)	-38	-12	99	-1	0.89	136*	136*	104	94
CCC(=O)NCCSc1c[nH]c2ccccc12	-47	4	97	4	1.1	145*	141*	105	108
O=C1CN(C(=O)/C=C/c2ccccc2F)c2ccccc2N1	-4	33	118	-22	0.94	105	/	/	/
Cc1ccc(CNC(=O)C(CCC(N)=O)NC(=O)OCc2ccccc2)cc1 (centres undefined)	-1	-15	98	3	1.1	103	/	/	/
CCOC(=O)CC(C#N)c1cn(C)c2ccccc12 (centres undefined)	-49	-18	92	9	1.1	145*	130	104	95
Cc1sc(NC(=O)c2cccnc2)nc1-c1ccccc1	19	0	101	-2	1.2	87	/	/	/
Cc1nc(NC(=O)c2ccc([N+](=O)[O-])cc2Cl)sc1C(=O)N(C)C	9	-14	92	9	1	95	/	/	/
Cc1cc(NC(=O)CCl)n(-c2nc3ccccc3s2)n1	-61	43	102	-4	1.1	151*	146*	106	99
COc1cccc(C(=O)N2CCn3c2nc2ccccc23)c1	4	26	111	-13	1.5	97	/	/	/
COc1ccc(C(=O)NN(C)c2nc(C(F)(F)F)nc3ccccc23)cc1	-62	-95	102	-5	3	156*	131	165*	101
O=C(COc1ncnc2ccccc12)NCC1CCCO1 (centres undefined)	6	-10	93	7	1.1	97	/	/	/
O=C1NC(=S)N/C1=C\c1ccc(N2CCOCC2)cc1	6	10	121	-24	1.3	96	/	/	/
Cc1ccc(-c2cc(=O)c3ccccc3[nH]2)cc1	5	14	102	-2	1.7	94	/	/	/
O=C(/C=C/c1ccccc1)C1=C(O)C(=O)N(CCO)C1c1ccccc1[N+](=O)[O-] (centres undefined)	-47	-21	99	-1	1.2	144*	152*	104	82
CCC(C)(C(=O)NC1CCCC1)N(C(=O)c1cnccn1)c1ccccc1 (centres undefined)	-40	-7	100	0	1	137*	117	100	103
CC1CCCN(c2ccc(C(=O)Nc3cccnc3)cc2[N+](=O)[O-])C1 (centres undefined)	2	22	115	-16	1.5	101	/	/	/
O=C(COC(=O)c1cc(S(=O)(=O)N2CCOCC2)ccc1O)NCCc1ccccc1	-12	-4	104	-1	1.2	110	/	/	/
O=C(NCc1ccco1)c1cccn2c(=O)c3cc4ccccc4cc3nc12	-109	-28	101	-1	0.91	196*	162*	113	105
Cc1cc(-c2sccc2Br)nc(-n2cccc2)n1	-42	10	98	-1	1.1	139*	150*	107	93
N#C/C(=C\c1ccc(-c2ccc(C(=O)O)cc2)o1)c1nc2ccccc2[nH]1	-97	37	128	-33	1.1	189*	205*	134*	141*
O=C(Nc1ncccn1)c1ccc([N+](=O)[O-])o1	28	9	120	-22	1.6	80	/	/	/
N#C/C(=C\Nc1ccc2cn[nH]c2c1)c1nc(-c2ccc(Cl)cc2)cs1	-56	12	91	8	1.1	148*	115	99	90
COC(=O)C(O)(NC(=O)OCc1ccccc1)C(F)(F)F (centres undefined)	11	-13	90	12	1.2	96	/	/	/
SMILES	STAT3 inh	APP 5'UTR act	STAT1 act-1	STAT1 inh	NF-kB expr up	STAT3 act-1	STAT3 act-2	NFkB act STAT3ct	STAT1 act-2
C=CCc1c(C)[nH]c2c(OC)cccc2c1=S	2	19	95	5	1.4	100	/	/	/
COC(=O)c1cc(COc2ccc3c(c2)oc(=O)c2ccccc23)c(C)o1	25	1	97	3	1.1	81	/	/	/
COC(=O)c1cc(-c2ccc(Br)cc2)on1	18	7	95	6	1.2	92	/	/	/
Fc1cccc(Cc2noc(CN3CCC(c4ccncc4)CC3)n2)c1	16	-7	86	14	1	90	/	/	/
CC1(C)Cc2nc3sc4c(=O)[nH]cnc4c3cc2CS1	-15	-4	111	-12	1.5	114	/	/	/
CCC(C)C(=O)Nc1nc(C)c(-c2csc(Nc3ccc(Cl)cc3)n2)s1 (centres undefined)	-48	13	91	10	0.95	139*	118	102	100
Cc1ccc(C)c(NC(=S)c2nc3ccccc3s2)c1	-53	19	104	-4	1.4	142*	203*	127*	130*
CCN(CC)C(=O)CSC1=Nc2ccccc2C2=NC(Cc3c[nH]c4ccccc34)C(=O)N12 (centres undefined)	-39	5	99	1	1.2	137*	135*	101	101
Nc1nc(N2CCN(c3ccc(F)cc3)CC2)n[nH]1	3	9	93	6	1.1	107	/	/	/
Cc1ccc(C(=O)Nc2ccc3cn[nH]c3c2)cc1S(=O)(=O)N1CCCCC1	-41	46	118	-20	1.6	143*	139*	116	142*
Cc1cc(C(=O)COC(=O)c2ccc(Br)o2)c(C)n1Cc1ccco1	-5	56	115	-18	1.1	112	/	/	/
Cc1ccc(CC(=O)Nc2nc3c(s2)CCCC3)cc1	-49	16	101	-6	3.4*	141*	137*	103	114
CC1CN(C(=S)c2cccc([N+](=O)[O-])c2)CC(C)O1 (centres undefined)	0	-4	101	-3	1.2	102	/	/	/
COC(=O)c1ccc(Cn2cnc3c(cnn3-c3ccc(F)cc3)c2=O)o1	4	-1	99	1	0.99	102	/	/	/
O=[N+]([O-])c1ccc(N2CCN(S(=O)(=O)c3ccc4ccccc4c3)CC2)cc1NCC1CCCO1 (centres undefined)	0	0	102	-2	1	98	/	/	/
